The text below walks through data of publication PMC7311273 (Nuclear medicine and biology, 2020).

Where “and” joins values, the source holds several entries; their conditions need not be identical. Identical values can stand only once. Entries after “also recorded” stand apart in the source; their conditions may differ.

The conditions of data set [1]: normal CD-1 IGS male mice, 60 min; cited from earlier work.
The nature of data set [2]: Normal organ dosimetry from whole body PET and urine collection, OLINDA/EXM. Type of data set: in vivo, human. The gist of the method: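 Eight men received up to ~232 MBq IV. Six top-of-skull to mid-thigh PET scans (10 beds × 90 s) started ~1, 20, 40, 60, 120 and 150 min. Two low-dose CTs gave attenuation correction. Urine from voids after scans 4 and 6 was gamma-counted. Organ activities came from PET images; cortical bone from femur shaft density × 2130 cm3. Time-activity curves fitted mono/bi-exponentially or by Riemann sum.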

Data set [3] concerns prostate cancer osseous metastases. Type of data set: in vivo, human. The gist of the method: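 Tracer given IV to men with prostate cancer and known or suspected bone metastases. 60-min dynamic PET from injection over a known or suspected lesion site, then skull-base to mid-thigh PET/CT at ~90 and 180 min. SUVpeak from 1 cm spheres on lesions, blood pool and normal bone. List-mode data subsampled to emulate lower activities (10 replicates, TOF OSEM, 4-mm voxels). Lesion SNR = Lmax/Lmax SD, decay-corrected.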

Data set [4] can be described thus: Subject tolerability to radiotracer administration. Type of data set: in vivo, human.
For data set [5] the following is noted: competition with equimolar amounts of ligands with gallium, cited from earlier work.
Setting [6] is: 8 male humans, Standard Adult Male phantom.
[7] abbreviates: injected activity of 166.5 MBq (4.5 mCi).

As to `O=C(O)CN1CCN(CC(=O)O)CCN(CC(=O)NC(P(=O)(O)O)P(=O)(O)O)CCN(CC(=O)O)CC1.[68Ga]` [[^68Ga]Ga-BPAMD, reference compound], the “bone uptake (retention)” value in data set [1] is reported as 9.2 % injected activity/g.
Turning to “[^68Ga]Ga-3-(3-(((carboxymethyl)(2-((carboxymethyl)(5-(3-((diphosphonomethyl)amino)-3-oxopropyl)-2-hydroxybenzyl)amino)ethyl)amino)methyl)-4-hydroxyphenyl)propanoic acid [[^68Ga]Ga-P15-041]”, in data set [1], the “bone uptake (retention)” value was 23.5 % injected activity/g. In addition, in data set [2] (setting [6]), the “Effective dose equivalent, Mean” value is 2.31E-02 mSv/MBq; the “Effective dose, Mean” value is 0.0173 ± 0.0036 mSv/MBq and 1.73E-02 mSv/MBq; the “absorbed dose estimate, Adrenals, Mean” value is listed as 1.02E-02 mSv/MBq; the “absorbed dose estimate, Brain, Mean” value was 3.57E-03 mSv/MBq. Besides, in data set [2] (setting [6]), the “absorbed dose estimate, Breasts, Mean” value is listed as 8.07E-03 mSv/MBq; the “absorbed dose estimate, Gallbladder wall, Mean” value is reported as 1.03E-02 mSv/MBq; the “absorbed dose estimate, Heart Wall, Mean” value is on record as 1.98E-02 mSv/MBq; the “absorbed dose estimate, Kidneys, Mean” value is 4.93E-02 mSv/MBq. Moreover, in data set [2] (setting [6]), the “absorbed dose estimate, Liver, Mean” value is reported as 8.16E-03 mSv/MBq; the “absorbed dose estimate, Lower large intestine wall, Mean” value was 1.29E-02 mSv/MBq; the “absorbed dose estimate, Lungs, Mean” value was 1.73E-02 mSv/MBq; the “absorbed dose estimate, Muscle, Mean” value is 9.19E-03 mSv/MBq. In addition, in data set [2] (setting [6]), the “absorbed dose estimate, Osteogenic cells, Mean” value is 2.63E-02 mSv/MBq; the “absorbed dose estimate, Ovaries, Mean” value is listed as 1.16E-02 mSv/MBq; the “absorbed dose estimate, Pancreas, Mean” value is 1.03E-02 mSv/MBq; the “absorbed dose estimate, Red Marrow, Mean” value is 8.04E-03 mSv/MBq. For the same compound, in data set [2] (setting [6]), the “absorbed dose estimate, Skin, Mean” value is on record as 7.85E-03 mSv/MBq; the “absorbed dose estimate, Small intestine, Mean” value was 2.41E-02 mSv/MBq; the “absorbed dose estimate, Spleen, Mean” value was 1.17E-02 mSv/MBq; the “absorbed dose estimate, Stomach wall, Mean” value is listed as 9.77E-03 mSv/MBq. Besides, in data set [2] (setting [6]), the “absorbed dose estimate, Testes, Mean” value was 9.57E-03 mSv/MBq; the “absorbed dose estimate, Thymus, Mean” value was 9.26E-03 mSv/MBq; the “absorbed dose estimate, Thyroid, Mean” value is on record as 8.92E-03 mSv/MBq; the “absorbed dose estimate, Total Body, Mean” value was 1.07E-02 mSv/MBq. Also, in data set [2] (setting [6]), the “absorbed dose estimate, Upper large intestine wall, Mean” value was 1.97E-02 mSv/MBq and the “absorbed dose estimate, Uterus, Mean” value is recorded as 1.33E-02 mSv/MBq. The “absorbed dose estimate, Urinary bladder wall, Mean” value in data set [2] (8 male humans, Standard Adult Male phantom, highest individual organ dose) is 0.135 mSv/MBq and 1.35E-01 mSv/MBq. In data set [2] (setting [7]), the “absorbed dose to the kidneys” value turned out to be 8.2 mSv, the “absorbed dose to the urinary bladder wall” value is on record as 22.5 mSv and the effective dose is on record as 2.9 mSv. The “uptake in bone lesions” value in data set [3] (PET/CT, patients with prostate cancer bone metastases) is on record as “accumulated in known bone lesions; also recorded: lesion uptake consistently above background”. The “activity concentrations in blood and normal bone” value in data set [3] (dynamic cohort, n=4, compared to sites of osseous metastasis) is reported as “low compared to sites of osseous metastasis”. Moreover, the “clearance from blood and soft tissue” value in data set [3] (human PET) is “cleared rapidly from blood and soft tissue”. In addition, the “changes in vital signs before and after injection” value in data set [4] (13 subjects) was “No clinically significant changes”. Also, the “tolerability / adverse events” value in data set [4] (administered to 13 subjects (12 completed protocol)) is “well-tolerated with no reports of serious adverse events”.
Regarding `O=C(O)CN(CCN(CC(=O)O)Cc1ccccc1O)Cc1ccccc1O` [HBED, N, N’-bis(2-hydroxybenzyl)ethylenediamine-N,N’-diacetic acid], the “out complexes DOTA by” value in data set [5] (versus DOTA) is recorded as 99%. Further, the “out complexes NOTA by” value in data set [5] (versus NOTA) is on record as 43%.
